Assay outcomes: PubChem BioAssay, The Scripps Research Institute Molecular Screening Center
A selection: hits, their analogues and other compounds. The true share with any hit is near 2.3%.
pPAFAH inh: pPAFAH enzyme inhibitors, primary screen, biochemical, fluorescence polarization, human; hit rate 1.5% among 330,000; Platelet-activating factor acetylhydrolase (Homo sapiens), Q13093; recombinant pPAFAH, FP-rhodamine probe fluorescence polarization; inhibition, % at 3.39 µM;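 active = inhibition above the mean inhibition across the screen plus 3 SD, cut at about 25% in these data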;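 note: inhibitors block binding of the rhodamine activity-based probe so polarization drops; 0% = enzyme with DMSO and 100% = wells lacking pPAFAH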
SIAE primary: human SIAE inhibitors, primary screen, biochemical, fluorescence polarization, FP-Rh probe, 1536-well HTS; Sialate O-acetylesterase (Homo sapiens), Q9HAT2; SIAE FP-Rh probe binding; inhibition, % at 9.66 µM; hit rate 0.69% among 370,000;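 active = inhibition above a cutoff: mean of compounds within the control limits plus 3 SD of those, cut at about 17% in these data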;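 note: 0% = plate median of compound wells and 100% = probe without SIAE protein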
HTRA1 inhibitor: HTRA1 serine protease inhibitors, primary screen, biochemical, fluorescence polarization, HTS | hit rate 0.5% among 340,000 | inhibition, % at 5.96 µM | Q92743 | recombinant HTRA1, FP-rhodamine activity-based probe; in the data active = inhibition above about 36%;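 note: 0% = enzyme with DMSO and 100% = wells lacking enzyme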
TCR CD3 inh: inhibitors of human TCR-CD3 interaction, primary screen, biochemical, fluorescence, TAMRA-labeled TCR probe. T-cell receptor (TCR). inhibition, % at 9.4 µM. hit rate 0.37% among 360,000. AID 651800, 2012; in the data active = inhibition above about 19%;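 note: recombinant mutant TCR 2C K166C tagged with TAMRA read by polarization; 0% = receptor in buffer alone and 100% = receptor with positive control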
ABHD4 inh: ABHD4 inhibitors, primary screen, biochemical, fluorescence polarization, mouse | (Lyso)-N-acylphosphatidylethanolamine lipase (Mus musculus), Q8VD66 | purified mABHD4, FP-Rh probe fluorescence polarization | inhibition, % at 8.92 µM | hit rate 0.54% among 370,000;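 active = inhibition exceeding the mean over every tested compound plus 3 SD, cut at about 30% in these data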;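 note: 0% = plate median of compound wells and 100% = S159A mutant with DMSO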
Target sequence (Q8VD66 whole entry, looked up): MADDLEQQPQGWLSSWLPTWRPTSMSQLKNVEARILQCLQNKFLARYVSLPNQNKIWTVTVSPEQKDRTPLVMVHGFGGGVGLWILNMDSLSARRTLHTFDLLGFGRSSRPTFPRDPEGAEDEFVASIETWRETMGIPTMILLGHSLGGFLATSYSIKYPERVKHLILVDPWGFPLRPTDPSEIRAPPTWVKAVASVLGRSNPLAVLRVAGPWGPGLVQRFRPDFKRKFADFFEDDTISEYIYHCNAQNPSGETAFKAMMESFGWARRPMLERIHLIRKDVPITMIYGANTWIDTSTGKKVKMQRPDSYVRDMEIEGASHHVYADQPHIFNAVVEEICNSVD
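system = mouse ABHD4 enzyme, wild type | medium = HEPES pH 7.0, NaCl, Pluronic buffer | also added = FP-Rh probe | incubation = Enzyme–compound pre-incubation 45 min, then probe 60 min, both 25 °C | technique = fluorescence polarization, excitation 525 nm, emission 598 nm, BODIPY TMR filters | controls = S159A mutant high control, sample median low control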
* hit, by the source's call; / = no result shown.

SMILES	pPAFAH inh	SIAE primary	HTRA1 inhibitor	TCR CD3 inh	ABHD4 inh
CC(=O)c1nn(-c2cccc(Br)c2)cc1C(=O)c1ccco1	25*	0	-3	4	-5
CO/N=C(/CS(=O)Cc1ccc(Cl)cc1)c1ccc(Cl)cc1 (stereo not drawn)	27*	0	-15	4	3
CC(C)C(OC(=O)c1nsc(Cl)c1Cl)C(=O)NCc1ccccc1 (stereo not drawn)	26*	0	-4	4	-3
O=S1(=O)c2c(cccc2N2CCC[C@@H]2CO)OCCCN1C1CC1	/	-4	/	/	0
Cc1cccc(C)c1NC(=O)C(c1cc2ccccc2o1)N1CCC(c2ccccc2)CC1 (stereo not drawn)	/	3	/	6	3
O=C(OCC#CCSc1nnc(-c2cccc3ccccc23)o1)C1CC1	/	-5	/	/	-8
O=C(O)CCC(=O)N1CCN(c2nc(-c3ccccc3Cl)c3cc(Br)ccc3n2)CC1	33*	4	3	12	-1
Cc1cc(=O)[nH]c(SCC(=O)Nc2nc3ccccc3s2)n1	2	-9	8	-5	-3
CC1(C(=O)NS(=O)(=O)c2ccc3c(c2)CCO3)CCN1C(=O)c1ccccc1CCc1ccccc1 (stereo not drawn)	/	3	/	2	2
COc1ccc(-n2c(CN3CCN(c4ccccc4OC)CC3)nc3ccc([N+](=O)[O-])cc3c2=O)c(OC)c1	/	11	-5	8	3
COC(=O)C1=CN(c2cccc(C)c2)C=C(C(=O)OC)C1c1cc(OC)c(O)c([N+](=O)[O-])c1	29*	5	52*	9	8
O=C(Nc1ccc(-c2cnco2)cc1)c1ccc(Cl)cc1	29*	15	/	3	-2
Cc1cc(O)c(C=Nc2ccc(N3CCOCC3)cc2)c(C)c1Cl	9	4	8	-7	11
O=C(O)c1ccc(C#Cc2cccc(F)c2)cn1	/	4	/	/	8
Cc1ccc(NC(=O)Nc2nnc([C@H]3C[C@H](O)[C@@H](CO)O3)s2)cc1	/	0	/	3	-4
O=C(COC(=O)c1ccc(Br)o1)Nc1ncc([N+](=O)[O-])s1	27*	-8	17	-5	23
CN1CCC(N[C@@H](Cc2ccccc2)C(=O)NCCCc2ccccc2)(C(=O)NCCc2c[nH]c3ccccc23)CC1	/	4	/	/	8
O=C(Nc1ccc2nc(-c3ccco3)c(-c3ccco3)nc2c1)NC1CC1	/	/	51*	/	/
C[C@H]1CCCCO[C@H](CN(C)C(=O)Nc2ccc(F)cc2)[C@@H](C)CN([C@@H](C)CO)C(=O)c2cc(NC(=O)Nc3ccc4c(c3)OCO4)ccc2O1	/	11	-5	0	-1
CN(C)c1ccc(NC(=O)CSc2nc3ccccc3c(=O)n2C2CCCCC2)cc1	34*	2	7	-1	19
COC(=O)c1cc(NC(=O)c2cccc(C(F)(F)F)c2)c(=O)oc1C/C=N/OCc1cccc(Cl)c1Cl	27*	-17	-28	0	-9
COC(=O)C[C@@H]1C=C[C@H](NC(=O)Nc2ccc(F)cc2)[C@@H](CO)O1	/	4	/	-3	-6
O=c1[nH]n2c(=O)c3c([nH]c2c1N=Nc1cccc(Cl)c1)CCCC3	31*	-4	17	-8	19
NC(=O)c1sc(=S)n2c1[nH]c(=O)c1sccc12	10	-26	-2	-2	7
COc1ccc(CN2C=C3C(=O)C(C)(OC(=O)C4CCCC4)C(=O)C=C3C=C2c2ccsc2)cc1 (stereo not drawn)	19	8	34	-5	21
CCCc1c(C(=O)N/N=C(\C)c2ccccc2O)nnn1-c1nonc1N	/	3	21	6	6
O=C(/C=C/c1ccco1)NC(=S)Nc1ccc(O)c(-c2nc3ccccc3s2)c1	25*	17	-12	0	17
COC(=O)/C=C1\OCc2cc(OCc3ccccc3)ccc21	/	5	/	-7	-3
CCc1ccc(/C=C2\Oc3cc(OC(=O)N4CCOCC4)ccc3C2=O)cc1	26*	0	4	-7	21
CCOC(=O)N1CCc2c(sc(NC(=O)c3ccc(Cl)s3)c2C(N)=O)C1	25*	/	/	/	/
